PERK inh: human PERK inhibition, primary cell-based screen; Q9NZJ5; CHO PERK-DD fusion, SEAP luminescence translation reporter; inhibition, % at 5.6 µM; actives 0.17% (n = 220,000);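 active = inhibition above the mean inhibition of all tested compounds plus 3 SD, set separately per screening campaign, cut at about 2.9% in these data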;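 also: PERK kinase domain activated by AP20187 dimerizer at 100 nM; 0% = DMSO with dimerizer and 100% = rapamycin at 8.4 µM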
Hck-Nef inh: blocks Nef-activated human Hck kinase | P08631 | Recombinant Hck-YEEI plus Nef, Z-Lyte FRET kinase assay | inhibition, % at 20 µM | actives 0.68% (n = 220,000);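 active = Hck-Nef kinase inhibition above about 50%, limit read from the data; inactive = inhibition below that limit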;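 also: 0% = DMSO with Hck plus Nef and 100% = Hck alone without Nef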
p97 ATPase inh: inhibitors of human p97 ATPase | P55072 | inhibition, % at 8 µM | recombinant p97 ATPase, Kinase-Glo ATP luminescence, 3 h | actives 0.42% (n = 220,000); in the data active = inhibition above about 15%;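 also: 0% = DMSO vehicle and 100% = wells lacking enzyme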
Biofilm kill mix: mixtures killing C. albicans biofilm | C. albicans biofilm persisters + clotrimazole, fluorescence viability; primary screen in compound mixtures of four per well | actives 0.02% (n = 120,000) | inhibition, % at 7.6 µM;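 active = inhibition above 30.3% in the primary screen of four-compound pools, then above 30% when the compound was retested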;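 also: compounds exposed to preformed 24 h biofilms for 48 h; 0% = untreated biofilm control and 100% = clotrimazole plus chlorhexidine kill blank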
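Assay system: C. albicans biofilms / Medium: RPMI/MOPS medium, pH 7.0 / Schedule: biofilm formation 24 h, compound exposure 48 h, 37 °C / Measured by: Alamar Blue fluorescence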
eIF4E-4G inh: inhibitors of eIF4E and eIF4G interaction in translation initiation; TR-FRET eIF4E-eIF4GI(517-606) binding, 2 h; inhibition, % at 21.7 µM; actives 0.37% (n = 220,000); AID 782;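 active = inhibition above about 30%, limit read from the data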;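 also: 0% = full FRET control wells and 100% = background wells lacking eIF4GI fragment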
14-3-3 Bad PPI: disrupts binding of bovine 14-3-3 zeta to phospho-Bad peptide. TR-FRET 14-3-3zeta/Dy647-pBad peptide displacement, 1 h. inhibition, % at 21.7 µM. actives 0.71% (n = 220,000). AID 781;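 active = inhibition above about 70%, limit read from the data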;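 also: 0% = full 14-3-3 plus peptide FRET controls and 100% = background without 14-3-3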
Target sequence (P63103 whole entry, looked up): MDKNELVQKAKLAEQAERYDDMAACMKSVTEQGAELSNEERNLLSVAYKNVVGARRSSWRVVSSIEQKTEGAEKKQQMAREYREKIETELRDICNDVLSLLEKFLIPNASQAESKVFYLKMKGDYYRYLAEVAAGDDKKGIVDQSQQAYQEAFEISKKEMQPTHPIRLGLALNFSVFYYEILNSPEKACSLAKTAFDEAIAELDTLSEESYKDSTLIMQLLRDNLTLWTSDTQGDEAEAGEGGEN
* hit, by the source's call; / = not tested or not shown; [ ] = another dose, or the depositor's remark. This is a sample that favours compounds with a hit; in the whole collection about 2.2% have one here.

SMILES | PERK inh | Hck-Nef inh | p97 ATPase inh | Biofilm kill mix | eIF4E-4G inh | 14-3-3 Bad PPI
O=C(Cc1ccccc1)NC1(Cc2ccc(O)cc2)CCCCC1 | 0 | 7 | 0 | 10 | 0 | -19
O=C(O)/C=C/C(=O)NNc1ncnc2ccccc12 | 0 | 6 | 3 | 18 | -2 | -5
CCn1c2ccccc2c2cc(NC(=O)CSc3nnc(-c4ccc(OC)c(OC)c4)n3N)ccc21 | -1 | 1 | 12 | / | -2 | 5
CN1CCN(CCOc2cccc(Cl)c2)CC1 | 0 | -1 | -3 | / | 5 | 73*
Clc1cnc2nc(SC/C=C/c3ccccc3)[nH]c2c1 | 0 | 22 | -3 | 22 | 2 | 7
Cc1cc(C)c2c(N)c(C(=O)NN3CC(=O)N(c4ccccc4)CC3=O)sc2n1 | 2 | -13 | 10 | 17 | -5 | -1
Cc1ccn2c(NCc3ccccc3)c(-c3cccs3)nc2c1 | 1 | 20 | -6 | -29 | 3 | -18
Cc1ccn2c(NC(=O)c3ccccc3)c(-c3cccs3)nc2c1 | 0 | 0 | 3 | / | 5 | 70*[fluorescence artefact?]
CC(C)n1c(=O)[nH][nH]c1=S | 0 | -170 | 6 | 29 | 28 | -2
COc1ccc(C(=O)Nc2ccc(N3CCCC3)cc2)cc1 | 0 | -2 | 5 | / | / | /
CC[N+](C)(C)CC/C=C1/c2ccccc2Sc2ccc(Cl)cc21 | 1 | 11 | 7 | 7 | 86* | -3
COc1ccc(N2CCN(C(=O)c3cccnc3)CC2)c([N+](=O)[O-])c1 | 0 | 5 | -1 | 8 | -2 | -9
COc1ccc(OCC(O)CNS(=O)(=O)c2cccc(Cl)c2)cc1 (stereo not drawn) | -1 | 0 | -5 | 16 | 1 | 1
CCOc1cc(C(N)=O)cc(OCC)c1OCC | 1 | 1 | 0 | / | 2 | -7
CCN(CC)CCN(C)Cc1ccc(Br)cc1 | 0 | 1 | 1 | / | -1 | 76*
O=C(O)CCC(=O)c1cccc2ccccc12 | 1 | 7 | -1 | 14 | 3 | 6
Cc1sc(NC(=O)CCCC(=O)O)c(C(N)=O)c1-c1ccccc1 | 0 | 102* | 2 | 17 | -1 | -7
CNC(=O)Cn1nc(C)c2ccccc2c1=O | 1 | 0 | 4 | / | 5 | 1
COC(=O)C1=CN(C)C=C(C(=O)OC)C1c1ccccc1Cl | -1 | 70* | 2 | / | 1 | -2
CCCc1nc2ccccc2c(=O)n1N | 3.6* | 0 | 3 | / | 5 | 3
COc1ccccc1OCCc1nnc(N)s1 | 3.3* | 2 | 2 | / | 8 | -4
Clc1cccc(N/N=C/c2ccc(N3CCOCC3)cc2)c1 | 0 | -2 | -2 | / | -3 | -10
CCC(NC(=O)Nc1cc(C)on1)(C(F)(F)F)C(F)(F)F | 3.2* | 23 | 2 | 19 | -3 | 5
Cc1ccccc1C(=O)Oc1cc(N)n(S(=O)(=O)c2ccccc2)n1 | 0 | -12 | 3 | 14 | -3 | -12
CC1CC(C)(C)NC(=S)O1 (stereo not drawn) | 0 | 8 | 4 | 15 | -3 | 1
SMILES | PERK inh | Hck-Nef inh | p97 ATPase inh | Biofilm kill mix | eIF4E-4G inh | 14-3-3 Bad PPI
CCN1CCN(CCNC(=O)c2ccc3c(c2)N(Cc2ccc(F)cc2)C(=O)/C(=C/c2ccccc2)S3)CC1 | 0 | 33 | 1 | 1 | 37* | 52
CN1CCc2c(sc(NC(=O)c3cc4cc([N+](=O)[O-])ccc4s3)c2C(N)=O)C1 | 0 | 21 | 9 | 14 | -9 | 72*
CCCCC(=O)OCC(=O)c1[nH]c(C)c(C(=O)OCC)c1C | 1 | -2 | -6 | / | -10 | -2
CN(C)c1nnnn1-c1cccc(Oc2ncc(C(F)(F)F)cc2Cl)c1 | 0 | 10 | -2 | 15 | 1 | -9
C#CCOCCOCCOCCNc1nc(N2CCN(C(=O)[C@H]([C@@H](C)CC)n3cc([C@@H](N)Cc4ccc(O)cc4)nn3)CC2)nc(N2CCN(C(=O)[C@H](Cc3cc4ccccc4[nH]3)n3cc([C@@H](N)C(C)CC)nn3)CC2)n1 (stereo partly drawn) | 0 | 9 | 9 | 17 | -5 | 8
COc1ccc(-c2nc(=S)[nH][nH]2)cc1 | 1 | 3 | 5 | / | 4 | 12
Cc1cc(NC(=O)c2sccc2C)n(-c2nc3ccccc3[nH]2)n1 | 1 | 26 | 5 | 3 | -2 | -15
COc1ccc(/C=C2\CC/C(=C\c3ccc(OC)c(OC)c3)C2=O)cc1OC | 0 | 3 | -3 | 9 | -3 | 1
CN(C)NC(=S)NC1CC2CCC1C2 (stereo not drawn) | -1 | 19 | -1 | 12 | 90* | -2
O=C(C[n+]1ccc(/C=C/c2ccccc2)cc1)c1ccc2c(c1)OCCO2 | 0 | -40 | 8 | 4 | 3 | 0
CCN(CC)S(=O)(=O)c1ccc(Cl)c(NC(=O)COc2ccccc2[N+](=O)[O-])c1 | 0 | 3 | 5 | 8 | 13 | -8
COc1cccc(C2=NOC(C(=O)Nc3cc(C)on3)C2)c1 (stereo not drawn) | 1 | 13 | 4 | 11 | -1 | 0
CCOc1ccc2c(c1)nc(SCC(=O)c1cccs1)n2C | 1 | 1 | 0 | / | 10 | 73*
COc1ccc(OCC(=O)NNC(=O)c2cccnc2)cc1 | 1 | -1 | 4 | / | 9 | 92*
N=c1oc2cc(O)ccc2cc1C(=O)Nc1nc2ccccc2s1 | 1 | 81* | -1 | 19 | -12 | 26
CCC(CC)C(=O)N1N=C(c2ccc(NS(C)(=O)=O)cc2)CC1c1ccc(C)cc1 (stereo not drawn) | -1 | 14 | -3 | 22 | -2 | 8
Cc1nn(Cc2ccccc2)c(C)c1N | 1 | 5 | 1 | -3 | -1 | 17
COCCn1c(=N)c(C(=O)NCCc2ccccc2)cc2c(=O)n3cccc(C)c3nc21 | -1 | 104* | 4 | / | / | /
COCCSc1nnc(-c2cccc(C#N)c2)n1C | 3.3* | 0 | 4 | / | 5 | 6
CCOc1cc(/C=C2\N=C(SC)SC2=O)cc([N+](=O)[O-])c1OC(C)=O | -1 | 13 | 4 | / | 1 | 8
Cc1ccc(NC2c3ncccc3C(=O)N2c2ccccc2C)cc1C (stereo not drawn) | 0 | -1 | -1 | / | 91*[fluorescence artefact?] | 94*
Cc1c(C(=O)N2CCCCC2)nn(-c2ccc(Cl)cc2)c(=O)c1C#N | 2 | 26 | 0 | -1 | 43* | 17
COc1ccc(N/C(=C(/C(Cl)=C(Cl)Cl)[N+](=O)[O-])n2nnc3ccccc32)cc1 | 0 | -1 | 3 | / | 0 | 79*
COc1cc(C2C(C#N)=C(N)N(c3cccnc3)C3=C2C(=O)CCC3)ccc1O (stereo not drawn) | 1 | 9 | -1 | / | 4 | -6

Screening data from PubChem.
